ChEMBL document CHEMBL1125286, “Zatosetron, a potent, selective, and long-acting 5HT3 receptor antagonist: synthesis and structure-activity relationships” (J Med Chem, 1992)
Each block holds one molecule with its values, some of them ahead of it.

Key:
[1] = biological target: T1, Serotonin 3 (5-HT3) receptor (Rattus norvegicus) (UniProt P35563+Q9JJ16); assay: 5-hydroxytryptamine 3 receptor antagonistic activity was measured by the inhibition of 5-HT-induced bradycardia after iv administration of 1000 ug/kg dose in urethane-anesthetized rats; format: functional, organism-based
How it was run: (§1)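 Urethane-anesthetized rats. First 5HT challenge 30 μg/kg iv gives a transient bradycardia. Once heart rate is back at steady state (≤5 min), test compound or saline goes in via the femoral vein. 5HT 30 μg/kg iv is repeated 15 min later. % inhibition is the difference between first and second bradycardia at peak, each animal its own control. Means ± SEM, groups of 3–16 rats.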

[2] = biological target: T1, Serotonin 3 (5-HT3) receptor (Rattus norvegicus); assay: 5-hydroxytryptamine 3 receptor antagonistic activity measured by inhibition of 5-HT-induced bradycardia (iv administration 10 ug/kg dose in urethane-anesthetized rats); format: functional, organism-based; how it was run: as §1
[3] = biological target: T1, Serotonin 3 (5-HT3) receptor (Rattus norvegicus); assay: Compound was tested for the inhibition of 5-HT-induced bradycardia after intravenous administration of 30 ug/kg dose in urethane-anesthetized rats; format: functional, organism-based; how it was run: as §1
[4] = biological target: T1, Serotonin 3 (5-HT3) receptor (Rattus norvegicus); assay: 5-hydroxytryptamine 3 receptor antagonistic activity was measured by the inhibition of 5H+ T-induced bradycardia after iv administration of 3 ug/kg dose in urethane-anesthetized rats; format: functional, organism-based
How it was run: (§2)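 Urethane-anesthetized rats; antagonist or saline given iv via femoral vein after heart rate settled (≤5 min) from an initial 5HT challenge (30 µg/kg iv). 5HT was given again 15 min later. Peak bradycardia measured, each rat its own control; % inhibition = difference between first and second responses. Groups of 3–16 rats, means ± SEM.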

[5] = biological target: T1, Serotonin 3 (5-HT3) receptor (Rattus norvegicus); assay: 5-HT3 receptor antagonistic activity was measured by the inhibition of 5-HT-induced bradycardia after iv administration of 1000 ug/kg dose in urethane-anesthetized rats; format: functional, organism-based; how it was run: as §1
[6] = biological target: T1, Serotonin 3 (5-HT3) receptor (Rattus norvegicus); assay: 5-hydroxytryptamine 3 receptor antagonistic activity was measured by the inhibition of 5H+ T-induced bradycardia after iv administration of 1000 ug/kg dose in urethane-anesthetized rats; format: functional, organism-based; how it was run: as §1
[7] = biological target: T1, Serotonin 3 (5-HT3) receptor (Rattus norvegicus); assay: Compound was tested for the inhibition of 5-HT-induced bradycardia after peroral administration of 1 mg/kg at 0.5 hours in urethane-anesthetized rats; format: functional, organism-based; set-up: dose 1 mg/kg; details: at 1 mg/kg
How it was run: (§3)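 Duration study: antagonist or vehicle gavaged to conscious fasted rats (5 mL/kg). Rats were urethane-anesthetized and surgically prepared, then challenged with 5HT 0.03 mg/kg iv at the stated time after dosing. Vehicle-treated rats served as controls. Peak inhibition of bradycardia recorded in groups of 3–11, means ± SEM.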

[8] = biological target: T1, Serotonin 3 (5-HT3) receptor (Rattus norvegicus); assay: 5-hydroxytryptamine 3 receptor antagonistic activity was measured by the inhibition of 5H+ T-induced bradycardia after po administration of 1000 ug/kg dose in urethane-anesthetized rats; format: functional, organism-based
How it was run: (§4)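 Fasted rats dosed by gavage (5 mL/kg) with compound or distilled-water vehicle. Urethane anesthesia and surgical preparation 15–20 min before challenge. 5HT 0.03 mg/kg iv given 1 h after dosing. Peak bradycardia is compared with vehicle-treated controls. Means ± SEM, groups of 3–11 rats.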

[9] = biological target: T1, Serotonin 3 (5-HT3) receptor (Rattus norvegicus); assay: Inhibition of 5-HT-induced bradycardia by 5-hydroxytryptamine 3+; format: functional
[10] = biological target: T1, Serotonin 3 (5-HT3) receptor (Rattus norvegicus); assay: 5-hydroxytryptamine 3 receptor antagonistic activity was measured by the inhibition of 5H+ T-induced bradycardia after po administration of 300 ug/kg dose in urethane-anesthetized rats; format: functional, organism-based; how it was run: as §4
[11] = biological target: T1, Serotonin 3 (5-HT3) receptor (Rattus norvegicus); assay: 5-hydroxytryptamine 3 receptor antagonistic activity was measured by the inhibition of 5H+ T-induced bradycardia after po administration of 100 ug/kg dose in urethane-anesthetized rats; format: functional, organism-based; how it was run: as §4
[12] = biological target: T1, Serotonin 3 (5-HT3) receptor (Rattus norvegicus); assay: Compound was tested for the inhibition of 5-HT-induced bradycardia after peroral administration of 1 mg/kg at 3 hours in urethane-anesthetized rats; format: functional, organism-based; set-up: dose 1 mg/kg; details: at 1 mg/kg; how it was run: as §3
[13] = biological target: T1, Serotonin 3 (5-HT3) receptor (Rattus norvegicus); assay: Compound was tested for the inhibition of 5-HT-induced bradycardia after peroral administration in urethane-anesthetized rats
[14] = biological target: T1, Serotonin 3 (5-HT3) receptor (Rattus norvegicus); assay: 5-hydroxytryptamine 3 receptor antagonistic activity was measured by the inhibition of 5H+ T-induced bradycardia after po administration of 30 ug/kg dose in urethane-anesthetized rats; format: functional, organism-based; how it was run: as §4
[15] = biological target: T1, Serotonin 3 (5-HT3) receptor (Rattus norvegicus); assay: Compound was tested for the inhibition of 5-HT-induced bradycardia after peroral administration of 1 mg/kg at 1 hour in urethane-anesthetized rats; format: functional, organism-based; set-up: dose 1 mg/kg; details: at 1 mg/kg; how it was run: as §3
[16] = biological target: T1, Serotonin 3 (5-HT3) receptor (Rattus norvegicus); assay: Compound was tested for the inhibition of 5-HT-induced bradycardia after peroral administration of 0.1 mg/kg at 16 hours in urethane-anesthetized rats; format: functional, organism-based; set-up: dose 0.1 mg/kg; details: at 0.1 mg/kg; how it was run: as §3
[17] = biological target: T1, Serotonin 3 (5-HT3) receptor (Rattus norvegicus); assay: Compound was tested for the inhibition of 5-HT-induced bradycardia after peroral administration of 0.1 mg/kg at 0.5 hours in urethane-anesthetized rats; format: functional, organism-based; set-up: dose 0.1 mg/kg; details: at 0.1 mg/kg; how it was run: as §3
[18] = biological target: T1, Serotonin 3 (5-HT3) receptor (Rattus norvegicus); assay: Compound was tested for the inhibition of 5-HT-induced bradycardia after peroral administration of 100 ug/kg dose in urethane-anesthetized rats; format: functional, organism-based
How it was run: (§5)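 Fasted rats gavaged (5 mL/kg) with antagonist or vehicle (distilled water). Urethane anesthesia and surgical preparation followed, 15–20 min before 5HT challenge. 5HT 30 µg/kg iv given 1 h after dosing, with vehicle-treated rats as controls. Peak % inhibition of bradycardia in groups of 3–11, means ± SEM.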

[19] = biological target: T1, Serotonin 3 (5-HT3) receptor (Rattus norvegicus); assay: Compound was tested for the inhibition of 5-HT-induced bradycardia after intravenous administration of 1 ug/kg dose in urethane-anesthetized rats; format: functional, organism-based; how it was run: as §2
[20] = biological target: T1, Serotonin 3 (5-HT3) receptor (Rattus norvegicus); assay: Compound was tested for the inhibition of 5-HT-induced bradycardia after peroral administration of 0.1 mg/kg at 6 hours in urethane-anesthetized rats; format: functional, organism-based; set-up: dose 0.1 mg/kg; details: at 0.1 mg/kg; how it was run: as §3
[21] = biological target: T1, Serotonin 3 (5-HT3) receptor (Rattus norvegicus); assay: Compound was tested for the inhibition of 5-HT-induced bradycardia after peroral administration of 30 ug/kg dose in urethane-anesthetized rats; format: functional, organism-based; how it was run: as §5
[22] = biological target: T1, Serotonin 3 (5-HT3) receptor (Rattus norvegicus); assay: Compound was tested for the inhibition of 5-HT-induced bradycardia after peroral administration of 300 ug/kg dose in urethane-anesthetized rats; format: functional, organism-based; how it was run: as §4
[23] = biological target: T1, Serotonin 3 (5-HT3) receptor (Rattus norvegicus); assay: Compound was tested for the inhibition of 5-HT-induced bradycardia after intravenous administration of 0.3 ug/kg dose in urethane-anesthetized rats; format: functional, organism-based; how it was run: as §2
[24] = biological target: T1, Serotonin 3 (5-HT3) receptor (Rattus norvegicus); assay: Compound was tested for the inhibition of 5-HT-induced bradycardia after peroral administration of 0.1 mg/kg at 3 hours in urethane-anesthetized rats; format: functional, organism-based; set-up: dose 0.1 mg/kg; details: at 0.1 mg/kg; how it was run: as §3
[25] = tested on: Serotonin 3 receptor (Cavia porcellus); assay: In vitro binding affinity was measured for 5-hydroxytryptamine 3 receptor in the guinea pig ileum.
[26] = biological target: T1, Serotonin 3 (5-HT3) receptor (Rattus norvegicus); assay: Compound was tested for the inhibition of 5-HT-induced bradycardia after peroral administration of 0.1 mg/kg at 1 hour in urethane-anesthetized rats; format: functional, organism-based; set-up: dose 0.1 mg/kg; details: at 0.1 mg/kg; how it was run: as §3
[27] = biological target: T1, Serotonin 3 (5-HT3) receptor (Rattus norvegicus); assay: Compound was tested for the inhibition of 5-HT-induced bradycardia after peroral administration of 1000 ug/kg dose in urethane-anesthetized rats; format: functional, organism-based; how it was run: as §5

Structure (SMILES): CN1C2CCC1CC(OC(=O)c1ccccc1-c1ccccc1)C2 (centres undefined)
inhibition [1]: 47.3%

Structure (SMILES): Cc1coc2c(C(=O)OC3CC4CCC(C3)N4C)cccc12 (centres undefined)
inhibition [2]: 7.7%

inhibition [2]: 0%
Structure (SMILES): CN1C2CCC1CC(NC(=O)c1ccc3c(c1)OC(C)(C)C3)C2 (centres undefined)

Structure (SMILES): CC1Oc2c(C(=O)OC3CC4CCC(C3)N4C)cccc2C1C (stereo in doubt; 27)
inhibition [3]: 47.3%
inhibition [2]: 32.7%
inhibition [4]: 35.6%

Structure (SMILES): CN1CCC(OC(=O)c2ccccc2)CC1
inhibition [5]: 0%

Structure (SMILES): CN1C2CCC1CC(OC(=O)c1cccc3c1Cc1ccccc1-3)C2 (centres undefined)
inhibition [6]: 51%

Structure (SMILES): COc1cc2c(c(C(=O)OC3CC4CCC(C3)N4C)c1)OC(C)C2 (centres undefined)
inhibition [2]: 4.1%

inhibition [7]: 74.3%
inhibition [8]: 73.4%
ED50 [9]: 0.0033 mg/kg
inhibition [10]: 55.1%
inhibition [11]: 18.2%
inhibition [12]: 6.5%
ED50 [13]: 0.316 mg/kg
inhibition [14]: 0.3%
inhibition [15]: 73.4%
Structure (SMILES): Cc1nccn1CC1CCc2c(c3ccccc3n2C)C1=O (centres undefined)

inhibition [16]: 0%
inhibition [17]: 87%
inhibition [18]: 74.6%
inhibition [19]: 58.1%
ED50 [9]: 0.001 mg/kg
inhibition [2]: 80%
inhibition [20]: 71.4%
ED50 [13]: 0.063 mg/kg
inhibition [21]: 21.9%
inhibition [22]: 89.7%
inhibition [23]: 11%
inhibition [24]: 75.2%
-Log KB [25]: 8.27
inhibition [26]: 74.6%
inhibition [27]: 94.6%
inhibition [4]: 79.8%
Structure (SMILES): CC1Cc2cc(Cl)cc(C(=O)NC3CC4CCC(C3)N4C)c2O1 (centres undefined)
